Measurements of several laboratories.
Lines come from different studies, so protocols differ.
LRRK2 G2019S: Leucine-rich repeat serine/threonine-protein kinase 2 (LRRK2, Homo sapiens, UniProt Q5S007, G2019S)
LRRK2: Leucine-rich repeat serine/threonine-protein kinase 2 (LRRK2, Homo sapiens, UniProt Q5S007)

SMILES | target | read-out | mode | technique | tested at | quantity | result
N#CC1(c2ccccn2)CCN(Cc2cc(C(=O)O)c(=O)n3ccccc23)CC1 | LRRK2 G2019S | cell-free assay | – | competition with immobilised ligand | 1 µM | remaining binding | 100%
Cc1nn(C)cc1-c1nc2c(N3CCN(Cc4ccc(Cl)cc4)CC3)c(Cl)cnc2[nH]1 | LRRK2 G2019S | binding | – | competition with immobilised ligand | 1 µM | remaining binding | 85%
Nc1ncc(-c2nc(N3CCOCC3)nc(N3CCOCC3)n2)c(C(F)F)n1 | LRRK2 G2019S | binding | – | competition with immobilised ligand | 10 µM | remaining binding | 91%
CC(C)(C)c1cc(C=C(C#N)C#N)cc(Br)c1O | LRRK2 | enzyme activity | inhibitor | – | 0.5 µM | remaining activity | 109%
C#Cc1n[nH]c2c(-c3cn(C(C)c4ccccn4)c(=O)[nH]c3=O)cc(F)cc12 (stereo not drawn) | LRRK2 | enzyme activity | inhibitor | – | 1 µM | inhibition | -0.2%
Cn1cncc1[C@@](O)(COc1ccc(C#N)cc1-c1ccc(OC(F)(F)F)cc1)c1ccc(C#N)cc1 | LRRK2 G2019S | cell-free assay | – | competition with immobilised ligand | 1 µM | remaining binding | 91%
O=c1[nH]c2ccccc2n1C1CCN(Cc2ccc(-c3[nH]c4cc5ncnc5cc4nc3-c3ccccc3)cc2)CC1 | LRRK2 | cell-free assay | – | – | 0.5 µM | remaining signal | 103%
COc1ncccc1-c1cnn2ccc(N3CCN(C(=O)OC(C)C)CC3)nc12 | LRRK2 | binding | – | competition with immobilised ligand | 1 µM | remaining binding | 87%
Cn1cc(-c2cccc(N3CCc4c(sc5c4CC(C)(C)C5)C3=O)c2CO)cc(Nc2ccncn2)c1=O | LRRK2 | enzyme activity | inhibitor | – | 1 µM | inhibition | -1%
